Tested on: not listed separately
Test: Antiinflammatory activity in mouse RAW264.7 cells assessed as inhibition of LPS-induced nitric oxide production at 100 uM after 24 hrs by Griess assay relative to control
Type: functional
Conditions: RAW264.7, 24 h
Outline: (§1)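 RAW264.7 cells (5 × 10^5/mL) pre-treated with samples at 100, 50, 10 or 1 µM, then LPS (100 ng/mL) for 24 h. Nitrite in medium measured by mixing with equal volume Griess reagent (1% sulfanilamide in 5% H3PO4, 0.1% N-naphthyl-ethylenediamine), 10 min at 37 °C, absorbance 540 nm; quantified against NaNO2 standard curve; minocycline as positive control.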

SMILES | inhibition at 100 µM [%]
COc1cc([C@@H](O)[C@H](CO)Oc2c(OC)cc([C@@H](O)[C@H](O)CO)cc2OC)ccc1O | 3.4
COc1cc([C@H](OC)[C@@H](CO)Oc2ccc([C@@H](O)[C@H](O)CO)cc2OC)ccc1O | 7
COc1cc([C@@H](O)[C@H](CO)Oc2ccc([C@@H](OC)[C@H](CO)c3ccc(O)c(OC)c3)cc2OC)ccc1O | 57.3

Tested on: not listed separately
Test: Antioxidant activity assessed as ferric ion reducing activity by measuring Fe2+ levels using fe3+-TPTZ at 750 ug/ml after 30 mins by FRAP assay
Type: functional
Conditions: not given
Outline: (§2)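 FRAP reagent: 300 mM acetate buffer pH 3.6, 10 mM TPTZ in 40 mM HCl, 20 mM FeCl3. Sample (3000, 1500, 750, 375 µg/mL solutions) mixed with reagent, 30 min at 37 °C, absorbance 593 nm. Values expressed as µM Fe2+ from FeSO4 calibration curve (5–450 µM).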

SMILES | Activity [µmol/L]
COc1cc([C@@H](O)[C@H](CO)Oc2c(OC)cc([C@@H](O)[C@H](O)CO)cc2OC)ccc1O | 58.1
COc1cc([C@H](OC)[C@@H](CO)Oc2ccc([C@@H](O)[C@H](O)CO)cc2OC)ccc1O | 50.5
COc1cc([C@@H](O)[C@H](CO)Oc2ccc([C@@H](OC)[C@H](CO)c3ccc(O)c(OC)c3)cc2OC)ccc1O | 89.5

Tested on: not listed separately
Test: Antioxidant activity assessed as DPPH radical scavenging activity incubated in dark for 30 mins
Type: functional
Conditions: not given
Outline: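 Samples (0.4 mM stock, 5–40 µL series) and DPPH (2 mM stock, 20 µL) in ethanol, made to 200 µL with ethanol; incubated 30 min in dark at 37 °C; absorbance at 517 nm. Ethanol replaced sample as blank.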

SMILES | IC50 [µM]
COc1cc([C@@H](O)[C@H](CO)Oc2c(OC)cc([C@@H](O)[C@H](O)CO)cc2OC)ccc1O | 114
COc1cc([C@H](OC)[C@@H](CO)Oc2ccc([C@@H](O)[C@H](O)CO)cc2OC)ccc1O | 109
COc1cc([C@@H](O)[C@H](CO)Oc2ccc([C@@H](OC)[C@H](CO)c3ccc(O)c(OC)c3)cc2OC)ccc1O | 43.6

Tested on: not listed separately
Test: Antiinflammatory activity in mouse RAW264.7 cells assessed as inhibition of LPS-induced nitric oxide production after 24 hrs by Griess assay
Type: functional, cell-based
Conditions: RAW264.7, 24 h
Outline: as §1

SMILES | IC50 [µM]
COc1cc([C@@H](O)[C@H](CO)Oc2c(OC)cc([C@@H](O)[C@H](O)CO)cc2OC)ccc1O | > 100
COc1cc([C@H](OC)[C@@H](CO)Oc2ccc([C@@H](O)[C@H](O)CO)cc2OC)ccc1O | > 100
COc1cc([C@@H](O)[C@H](CO)Oc2ccc([C@@H](OC)[C@H](CO)c3ccc(O)c(OC)c3)cc2OC)ccc1O | 97.3

Tested on: not listed separately
Test: Antiinflammatory activity in mouse RAW264.7 cells assessed as inhibition of LPS-induced TNFalpha production at 100 uM after 24 hrs by ELISA relative to control
Type: functional
Conditions: RAW264.7, 24 h
Outline: (§3)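 RAW264.7 cells plated at 5 × 10^5/mL, pre-treated with samples at 100, 50, 10 or 1 µM, then stimulated with LPS (100 ng/mL) for 24 h. TNF-α in the medium measured by ELISA kit per manufacturer's instructions and quantified from a standard curve; silybin as positive control.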

SMILES | inhibition at 100 µM [%]
COc1cc([C@@H](O)[C@H](CO)Oc2c(OC)cc([C@@H](O)[C@H](O)CO)cc2OC)ccc1O | 47
COc1cc([C@H](OC)[C@@H](CO)Oc2ccc([C@@H](O)[C@H](O)CO)cc2OC)ccc1O | 57.7
COc1cc([C@@H](O)[C@H](CO)Oc2ccc([C@@H](OC)[C@H](CO)c3ccc(O)c(OC)c3)cc2OC)ccc1O | 18.4

Organism: Mus musculus
Test: Cytotoxicity against mouse RAW264.7 cells assessed as effect on cell viability at 100 uM preincubated for 1 hr followed by LPS stimulation measured after 24 hrs by MTT assay
Type: toxicity, cell-based
Conditions: raw264.7, 24 h
Outline: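 RAW264.7 cells in DMEM with 10% FBS and penicillin/streptomycin at 37 °C, 5% CO2, seeded 5 × 10^5 cells/well; treated with samples (100 µM) 1 h, then LPS (100 ng/mL) 24 h. MTT (0.25 mg/mL) added for 4 h; formazan read at 540 nm; untreated cells as control.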

SMILES | Activity
COc1cc([C@@H](O)[C@H](CO)Oc2c(OC)cc([C@@H](O)[C@H](O)CO)cc2OC)ccc1O | Non-Toxic
COc1cc([C@H](OC)[C@@H](CO)Oc2ccc([C@@H](O)[C@H](O)CO)cc2OC)ccc1O | Non-Toxic
COc1cc([C@@H](O)[C@H](CO)Oc2ccc([C@@H](OC)[C@H](CO)c3ccc(O)c(OC)c3)cc2OC)ccc1O | Non-Toxic

Tested on: not listed separately
Test: Antioxidant activity assessed as ferric ion reducing activity by measuring Fe2+ levels using fe3+-TPTZ at 375 ug/ml after 30 mins by FRAP assay
Type: functional
Conditions: not given
Outline: as §2

SMILES | Activity [µmol/L]
COc1cc([C@@H](O)[C@H](CO)Oc2c(OC)cc([C@@H](O)[C@H](O)CO)cc2OC)ccc1O | 35.9
COc1cc([C@H](OC)[C@@H](CO)Oc2ccc([C@@H](O)[C@H](O)CO)cc2OC)ccc1O | 29.9
COc1cc([C@@H](O)[C@H](CO)Oc2ccc([C@@H](OC)[C@H](CO)c3ccc(O)c(OC)c3)cc2OC)ccc1O | 60.8

Tested on: not listed separately
Test: Antiinflammatory activity in mouse RAW264.7 cells assessed as inhibition of LPS-induced TNFalpha production at 10 uM after 24 hrs by ELISA relative to control
Type: functional
Conditions: RAW264.7, 24 h
Outline: as §3

SMILES | inhibition at 10 µM [%]
COc1cc([C@@H](O)[C@H](CO)Oc2c(OC)cc([C@@H](O)[C@H](O)CO)cc2OC)ccc1O | 13.7
COc1cc([C@H](OC)[C@@H](CO)Oc2ccc([C@@H](O)[C@H](O)CO)cc2OC)ccc1O | 18.9
COc1cc([C@@H](O)[C@H](CO)Oc2ccc([C@@H](OC)[C@H](CO)c3ccc(O)c(OC)c3)cc2OC)ccc1O | 3.2

Tested on: not listed separately
Test: Antiinflammatory activity in mouse RAW264.7 cells assessed as inhibition of LPS-induced nitric oxide production at 50 uM after 24 hrs by Griess assay relative to control
Type: functional
Conditions: RAW264.7, 24 h
Outline: as §1

SMILES | inhibition at 50 µM [%]
COc1cc([C@@H](O)[C@H](CO)Oc2c(OC)cc([C@@H](O)[C@H](O)CO)cc2OC)ccc1O | 2.7
COc1cc([C@H](OC)[C@@H](CO)Oc2ccc([C@@H](O)[C@H](O)CO)cc2OC)ccc1O | 3.2
COc1cc([C@@H](O)[C@H](CO)Oc2ccc([C@@H](OC)[C@H](CO)c3ccc(O)c(OC)c3)cc2OC)ccc1O | 34.2

Tested on: not listed separately
Test: Antioxidant activity assessed as ferric ion reducing activity by measuring Fe2+ levels using fe3+-TPTZ at 3000 ug/ml after 30 mins by FRAP assay
Type: functional
Conditions: not given
Outline: as §2

SMILES | Activity [µmol/L]
COc1cc([C@@H](O)[C@H](CO)Oc2c(OC)cc([C@@H](O)[C@H](O)CO)cc2OC)ccc1O | 119
COc1cc([C@H](OC)[C@@H](CO)Oc2ccc([C@@H](O)[C@H](O)CO)cc2OC)ccc1O | 105
COc1cc([C@@H](O)[C@H](CO)Oc2ccc([C@@H](OC)[C@H](CO)c3ccc(O)c(OC)c3)cc2OC)ccc1O | 116

Tested on: not listed separately
Test: Antiinflammatory activity in mouse RAW264.7 cells assessed as inhibition of LPS-induced TNFalpha production at 50 uM after 24 hrs by ELISA relative to control
Type: functional
Conditions: RAW264.7, 24 h
Outline: as §3

SMILES | inhibition at 50 µM [%]
COc1cc([C@@H](O)[C@H](CO)Oc2c(OC)cc([C@@H](O)[C@H](O)CO)cc2OC)ccc1O | 28.2
COc1cc([C@H](OC)[C@@H](CO)Oc2ccc([C@@H](O)[C@H](O)CO)cc2OC)ccc1O | 37.2
COc1cc([C@@H](O)[C@H](CO)Oc2ccc([C@@H](OC)[C@H](CO)c3ccc(O)c(OC)c3)cc2OC)ccc1O | 5.2

Tested on: not listed separately
Test: Antiinflammatory activity in mouse RAW264.7 cells assessed as inhibition of LPS-induced TNFalpha production after 24 hrs by ELISA
Type: functional, cell-based
Conditions: RAW264.7, 24 h
Outline: as §3

SMILES | IC50 [µM]
COc1cc([C@@H](O)[C@H](CO)Oc2c(OC)cc([C@@H](O)[C@H](O)CO)cc2OC)ccc1O | > 100
COc1cc([C@H](OC)[C@@H](CO)Oc2ccc([C@@H](O)[C@H](O)CO)cc2OC)ccc1O | 76.1
COc1cc([C@@H](O)[C@H](CO)Oc2ccc([C@@H](OC)[C@H](CO)c3ccc(O)c(OC)c3)cc2OC)ccc1O | > 100

Tested on: not listed separately
Test: Antiinflammatory activity in mouse RAW264.7 cells assessed as inhibition of LPS-induced nitric oxide production at 10 uM after 24 hrs by Griess assay relative to control
Type: functional
Conditions: RAW264.7, 24 h
Outline: as §1

SMILES | inhibition at 10 µM [%]
COc1cc([C@@H](O)[C@H](CO)Oc2c(OC)cc([C@@H](O)[C@H](O)CO)cc2OC)ccc1O | 1.3
COc1cc([C@H](OC)[C@@H](CO)Oc2ccc([C@@H](O)[C@H](O)CO)cc2OC)ccc1O | -0.5
COc1cc([C@@H](O)[C@H](CO)Oc2ccc([C@@H](OC)[C@H](CO)c3ccc(O)c(OC)c3)cc2OC)ccc1O | 19.2

Tested on: not listed separately
Test: Antioxidant activity assessed as ABTS radical scavenging activity after 30 mins
Type: functional
Conditions: not given
Outline: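 ABTS radical generated by 7 mM ABTS plus 2.4 mM potassium persulfate, 12 h dark at room temperature, diluted in ethanol to OD 0.700 at 734 nm. Samples at several concentrations mixed with ABTS+ solution, 30 min at 37 °C, read at 734 nm; ethanol blank; percent scavenging calculated relative to blank.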

SMILES | IC50 [µM]
COc1cc([C@@H](O)[C@H](CO)Oc2c(OC)cc([C@@H](O)[C@H](O)CO)cc2OC)ccc1O | 10.7
COc1cc([C@H](OC)[C@@H](CO)Oc2ccc([C@@H](O)[C@H](O)CO)cc2OC)ccc1O | 10.8
COc1cc([C@@H](O)[C@H](CO)Oc2ccc([C@@H](OC)[C@H](CO)c3ccc(O)c(OC)c3)cc2OC)ccc1O | 5.9

Tested on: not listed separately
Test: Antiinflammatory activity in mouse RAW264.7 cells assessed as inhibition of LPS-induced TNFalpha production at 1 uM after 24 hrs by ELISA relative to control
Type: functional
Conditions: RAW264.7, 24 h
Outline: as §3

SMILES | inhibition at 1 µM [%]
COc1cc([C@@H](O)[C@H](CO)Oc2c(OC)cc([C@@H](O)[C@H](O)CO)cc2OC)ccc1O | 5.1
COc1cc([C@H](OC)[C@@H](CO)Oc2ccc([C@@H](O)[C@H](O)CO)cc2OC)ccc1O | 3.1
COc1cc([C@@H](O)[C@H](CO)Oc2ccc([C@@H](OC)[C@H](CO)c3ccc(O)c(OC)c3)cc2OC)ccc1O | 1.3

Tested on: not listed separately
Test: Antioxidant activity assessed as ferric ion reducing activity by measuring Fe2+ levels using fe3+-TPTZ at 1500 ug/ml after 30 mins by FRAP assay
Type: functional
Conditions: not given
Outline: as §2

SMILES | Activity [µmol/L]
COc1cc([C@@H](O)[C@H](CO)Oc2c(OC)cc([C@@H](O)[C@H](O)CO)cc2OC)ccc1O | 84.6
COc1cc([C@H](OC)[C@@H](CO)Oc2ccc([C@@H](O)[C@H](O)CO)cc2OC)ccc1O | 74.1
COc1cc([C@@H](O)[C@H](CO)Oc2ccc([C@@H](OC)[C@H](CO)c3ccc(O)c(OC)c3)cc2OC)ccc1O | 121

Tested on: not listed separately
Test: Antiinflammatory activity in mouse RAW264.7 cells assessed as inhibition of LPS-induced nitric oxide production at 1 uM after 24 hrs by Griess assay relative to control
Type: functional
Conditions: RAW264.7, 24 h
Outline: as §1

SMILES | inhibition at 1 µM [%]
COc1cc([C@@H](O)[C@H](CO)Oc2c(OC)cc([C@@H](O)[C@H](O)CO)cc2OC)ccc1O | 0.6
COc1cc([C@H](OC)[C@@H](CO)Oc2ccc([C@@H](O)[C@H](O)CO)cc2OC)ccc1O | -1.3
COc1cc([C@@H](O)[C@H](CO)Oc2ccc([C@@H](OC)[C@H](CO)c3ccc(O)c(OC)c3)cc2OC)ccc1O | 7
